Ten compounds from ChEMBL document CHEMBL3286209, “Synthesis and biological activities of novel pleuromutilin derivatives with a substituted thiadiazole moiety as potent drug-resistant bacteria inhibitors” (J Med Chem, 2014) can be followed below.

Converted amounts (≈) assume the structure as drawn.

Format in all cases: functional
Test [1] relates to Staphylococcus epidermidis. The test can be described thus: Antibacterial activity against methicillin-resistant Staphylococcus epidermidis after 48 hrs by agar dilution method. The method, boiled down:
(§1)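 Agar dilution per NCCLS using clinical isolates. Compound DMSO/water solutions are 2-fold serially diluted in water, then mixed 1:10 into hot Mueller–Hinton agar. Inocula come from blood slants, adjusted to about 10⁵−10⁶ cfu/mL in 0.90% saline, and spotted at 10 μL. Plates incubated at 36.5 °C for 48 h. MIC is the lowest concentration giving complete growth inhibition. Run in triplicate at pH 7.40.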
(Agar dilution tests growth on a series of plates holding different concentrations.)

Test [2] has as its system Staphylococcus aureus. The test can be described thus: Antibacterial activity against methicillin-resistant Staphylococcus aureus at 320 ug/ml after 24 hrs by Oxford cup assay. The following applies: read-out: IZ. The method, boiled down:
(§2)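 Oxford cup diffusion using clinical isolates. Inocula are made in 0.9% saline to a McFarland standard and spread on nutrient agar. […] Inhibition zone diameter is measured after 24 h at 37 °C. Run in triplicate.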

Test [3] concerns Streptococcus agalactiae. Put plainly: Antibacterial activity against Streptococcus agalactiae after 48 hrs by agar dilution method. The method, boiled down: (§3)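 Agar dilution per NCCLS on Mueller–Hinton agar; compound in DMSO/water, 2-fold serial dilutions in distilled water, 2 mL dilution mixed into 18 mL hot agar. Clinical isolates from blood slants, adjusted to about 10⁵−10⁶ cfu/mL in 0.90% saline; 10 μL spotted. Incubated 36.5 °C for 48 h; MIC = lowest concentration giving complete growth inhibition. Triplicate runs.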

Test [4] concerns Streptococcus agalactiae. The test can be described thus: Antibacterial activity against Streptococcus agalactiae at 320 ug/ml after 24 hrs by Oxford cup assay. Conditions: read-out: IZ. Summed up:
(§4)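 Oxford cup diffusion: saline inoculum set by McFarland standard, spread on nutrient agar plates. […] Inhibition zone measured after 24 h at 37 °C; triplicate.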

In test [5] the test system is Escherichia coli. Put plainly: Antibacterial activity against Escherichia coli at 320 ug/ml after 24 hrs by Oxford cup assay. Conditions: read-out: IZ. Summed up: as §4
For test [6], the system named is Escherichia coli. The test can be described thus: Antibacterial activity against Escherichia coli at 160 ug/ml after 24 hrs by Oxford cup assay. Conditions: read-out: IZ. The method, boiled down:
as §4

The test system of test [7] is Staphylococcus aureus. The test can be described thus: Antibacterial activity against methicillin-resistant Staphylococcus aureus at 160 ug/ml after 24 hrs by Oxford cup assay. The following applies: read-out: IZ. The method, boiled down:
as §2

In test [8] the test system is Staphylococcus epidermidis. Put plainly: Antibacterial activity against methicillin-resistant Staphylococcus epidermidis at 160 ug/ml after 24 hrs by Oxford cup assay. The following applies: read-out: IZ. Summed up: as §2
The test system of test [9] is Staphylococcus aureus. The test can be described thus: Antibacterial activity against methicillin-resistant Staphylococcus aureus after 48 hrs by agar dilution method. The method, boiled down: as §1
The subject of test [10] is Staphylococcus epidermidis. The test can be described thus: Antibacterial activity against methicillin-resistant Staphylococcus epidermidis at 320 ug/ml after 24 hrs by Oxford cup assay. The following applies: read-out: IZ. Summed up:
as §2

Test [11] has as its system Streptococcus agalactiae. The test can be described thus: Antibacterial activity against Streptococcus agalactiae at 160 ug/ml after 24 hrs by Oxford cup assay. Conditions: read-out: IZ. The method, boiled down:
as §4

Test [12] concerns Escherichia coli. The test can be described thus: Antibacterial activity against Escherichia coli after 48 hrs by agar dilution method. The method, boiled down: as §3

Broadly, the MIC is the smallest concentration in the dilution series that meets the test's criterion for growth inhibition. A low value points to a more susceptible organism. Take `C=C[C@]1(C)C[C@@H](OC(=O)CSc2nnc(NC(=O)c3ccccc3Cl)s2)[C@]2(C)[C@H](C)CC[C@]3(CCC(=O)[C@H]32)[C@@H](C)[C@@H]1O`: the minimal inhibitory concentration (MIC) in test [1] is 8 µg/mL (≈ 12.7 µM); in the test with Streptococcus agalactiae [3] it was 2 µg/mL (≈ 3.16 µM); with Staphylococcus aureus [9], 2 µg/mL (≈ 3.16 µM); in the test on Escherichia coli [12], no less than 64 µg/mL. In addition, the zone of inhibition at 320 µg/mL in the test with Staphylococcus aureus [2] was 15 mm; in the test with Streptococcus agalactiae [4] it was 15.5 mm; with Escherichia coli [5] it was 10.3 mm; in [10] it was 12.6 mm. The zone of inhibition at 160 µg/mL turned out to be 0 mm with Escherichia coli [6], 12.2 mm in the test with Staphylococcus aureus [7], 11.9 mm in test [8] and 12.7 mm in the test on Streptococcus agalactiae [11].
For `C=C[C@]1(C)C[C@@H](OC(=O)CSc2nnc(NC(=O)CN3CCN(C)CC3)s2)[C@]2(C)[C@H](C)CC[C@]3(CCC(=O)[C@H]32)[C@@H](C)[C@@H]1O`, the MIC in test [1] came out at 4 µg/mL (≈ 6.31 µM); with Streptococcus agalactiae [3], 8 µg/mL (≈ 12.6 µM); in the test on Staphylococcus aureus [9], 8 µg/mL (≈ 12.6 µM); with Escherichia coli [12] it was 16 µg/mL (≈ 25.2 µM). For the same compound, the zone of inhibition at 320 µg/mL was determined as 12 mm with Staphylococcus aureus [2], 12.6 mm in the test with Streptococcus agalactiae [4], 11.2 mm in the test on Escherichia coli [5] and 13.1 mm in test [10]. The zone of inhibition at 160 µg/mL worked out at 10.6 mm in the test on Escherichia coli [6], 11 mm in the test on Staphylococcus aureus [7], 10.7 mm in test [8] and 11.2 mm in the test with Streptococcus agalactiae [11].
With `C=C[C@]1(C)C[C@@H](OC(=O)CSc2nnc(NC(=O)CN3CCCC3)s2)[C@]2(C)[C@H](C)CC[C@]3(CCC(=O)[C@H]32)[C@@H](C)[C@@H]1O`, the MIC in test [1] came out at 4 µg/mL (≈ 6.61 µM); in the test on Streptococcus agalactiae [3] it was 2 µg/mL (≈ 3.31 µM); against Staphylococcus aureus [9], 4 µg/mL (≈ 6.61 µM); against Escherichia coli [12], 32 µg/mL (≈ 52.9 µM). Also, the zone of inhibition at 320 µg/mL in the test on Staphylococcus aureus [2] came out at 13.2 mm; in the test with Streptococcus agalactiae [4] it was 13.8 mm; in the test on Escherichia coli [5], 11.1 mm; in test [10] it was 12.8 mm. Besides, the zone of inhibition at 160 µg/mL with Escherichia coli [6] was found to be 9.86 mm; with Staphylococcus aureus [7] it was 13.1 mm; in [8], 10.5 mm; in the test with Streptococcus agalactiae [11] it was 12.8 mm.
In the case of `C=C[C@]1(C)C[C@@H](OC(=O)CSc2nnc(NC(=O)c3cccc(OC)c3)s2)[C@]2(C)[C@H](C)CC[C@]3(CCC(=O)[C@H]32)[C@@H](C)[C@@H]1O`, the MIC in test [1] was 4 µg/mL (≈ 6.37 µM); in the test on Streptococcus agalactiae [3], 8 µg/mL (≈ 12.7 µM); with Staphylococcus aureus [9] it was 8 µg/mL (≈ 12.7 µM); in the test with Escherichia coli [12], no less than 64 µg/mL. Also, the zone of inhibition at 320 µg/mL in the test on Staphylococcus aureus [2] was found to be 13.1 mm; in the test with Streptococcus agalactiae [4] it was 12.8 mm; in the test with Escherichia coli [5], 10.9 mm; in [10], 13.8 mm. Also, the zone of inhibition at 160 µg/mL was 9.02 mm with Escherichia coli [6], 11.4 mm in the test with Staphylococcus aureus [7], 12.3 mm in test [8] and 11.7 mm in the test on Streptococcus agalactiae [11].
As for `C=C[C@]1(C)C[C@@H](OC(=O)CSc2nnc(NC(=O)CN(C)C)s2)[C@]2(C)[C@H](C)CC[C@]3(CCC(=O)[C@H]32)[C@@H](C)[C@@H]1O`, the MIC turned out to be 2 µg/mL (≈ 3.46 µM) in [1], 2 µg/mL (≈ 3.46 µM) against Streptococcus agalactiae [3], 1 µg/mL (≈ 1.73 µM) in the test on Staphylococcus aureus [9] and 32 µg/mL (≈ 55.3 µM) against Escherichia coli [12]. For the same compound, the zone of inhibition at 320 µg/mL came out at 17.6 mm in the test with Staphylococcus aureus [2], 14.5 mm in the test with Streptococcus agalactiae [4], 12 mm in the test on Escherichia coli [5] and 16 mm in test [10]. Also, the zone of inhibition at 160 µg/mL worked out at 10.1 mm in the test on Escherichia coli [6], 15.4 mm in the test on Staphylococcus aureus [7], 14.3 mm in [8] and 11.5 mm with Streptococcus agalactiae [11].
`C=C[C@]1(C)C[C@@H](OC(=O)CSc2nnc(NC(=O)c3ccc(Cl)cc3)s2)[C@]2(C)[C@H](C)CC[C@]3(CCC(=O)[C@H]32)[C@@H](C)[C@@H]1O`: the MIC in test [1] is 4 µg/mL (≈ 6.33 µM); in the test with Streptococcus agalactiae [3], 4 µg/mL (≈ 6.33 µM); against Staphylococcus aureus [9], 4 µg/mL (≈ 6.33 µM); against Escherichia coli [12] it was no less than 64 µg/mL. The zone of inhibition at 320 µg/mL was 13.7 mm in the test on Staphylococcus aureus [2], 13.4 mm in the test on Streptococcus agalactiae [4], 10 mm in the test with Escherichia coli [5] and 14.1 mm in test [10]. The zone of inhibition at 160 µg/mL in the test with Escherichia coli [6] worked out at 0 mm; with Staphylococcus aureus [7] it was 11.9 mm; in [8], 11.3 mm; in the test on Streptococcus agalactiae [11], 11.4 mm.
Turning to `CC[C@]1(C)C[C@@H](OC(=O)CSc2nnc(N)[nH]2)[C@]2(C)[C@H](C)CC[C@]3(CCC(=O)[C@H]32)[C@@H](C)[C@@H]1O` [AZAMULIN], the MIC in test [1] was found to be 0.5 µg/mL (≈ 1.04 µM); against Streptococcus agalactiae [3], 0.125 µg/mL (≈ 0.261 µM); in the test with Staphylococcus aureus [9] it was 0.5 µg/mL (≈ 1.04 µM); in the test on Escherichia coli [12] it was 4 µg/mL (≈ 8.36 µM). Also, the zone of inhibition at 320 µg/mL was determined as 18 mm with Staphylococcus aureus [2], 18.9 mm with Streptococcus agalactiae [4], 17.2 mm with Escherichia coli [5] and 17 mm in [10]. The zone of inhibition at 160 µg/mL in the test with Escherichia coli [6] came out at 16 mm; with Staphylococcus aureus [7], 16.5 mm; in [8], 15.4 mm; in the test on Streptococcus agalactiae [11], 17.2 mm.
`C=C[C@]1(C)C[C@@H](OC(=O)CSc2nnc(NC(=O)CN3CCOCC3)s2)[C@]2(C)[C@H](C)CC[C@]3(CCC(=O)[C@H]32)[C@@H](C)[C@@H]1O`: the MIC in test [1] is 8 µg/mL (≈ 12.9 µM); against Streptococcus agalactiae [3], 4 µg/mL (≈ 6.44 µM); in the test on Staphylococcus aureus [9], 1 µg/mL (≈ 1.61 µM); against Escherichia coli [12], no less than 64 µg/mL. Moreover, the zone of inhibition at 320 µg/mL came to 15.4 mm with Staphylococcus aureus [2], 13.2 mm in the test with Streptococcus agalactiae [4], 11.9 mm in the test with Escherichia coli [5] and 10.8 mm in test [10]. For the same compound, the zone of inhibition at 160 µg/mL came out at 0 mm in the test on Escherichia coli [6], 13.4 mm with Staphylococcus aureus [7], 0 mm in test [8] and 10.9 mm in the test on Streptococcus agalactiae [11].
On to `C=C[C@]1(C)C[C@@H](OC(=O)CSc2nnc(NC(=O)CN(CC)CC)s2)[C@]2(C)[C@H](C)CC[C@]3(CCC(=O)[C@H]32)[C@@H](C)[C@@H]1O`, for which the minimal inhibitory concentration (MIC) was determined as 4 µg/mL (≈ 6.59 µM) in test [1], 8 µg/mL (≈ 13.2 µM) against Streptococcus agalactiae [3], 8 µg/mL (≈ 13.2 µM) against Staphylococcus aureus [9] and 64 µg/mL (≈ 105 µM) in the test with Escherichia coli [12]. Moreover, the zone of inhibition at 320 µg/mL with Staphylococcus aureus [2] stood at 12.3 mm; with Streptococcus agalactiae [4] it was 12.7 mm; in the test on Escherichia coli [5], 10.2 mm; in [10], 12.8 mm. Also, the zone of inhibition at 160 µg/mL came to 9.13 mm in the test with Escherichia coli [6], 11 mm with Staphylococcus aureus [7], 11.5 mm in test [8] and 10.4 mm in the test on Streptococcus agalactiae [11].
Turning to `C=C[C@]1(C)C[C@@H](OC(=O)CSc2nnc(NC(=O)c3ccc(OC)cc3)s2)[C@]2(C)[C@H](C)CC[C@]3(CCC(=O)[C@H]32)[C@@H](C)[C@@H]1O`, the MIC in [1] came to 2 µg/mL (≈ 3.19 µM); in the test on Streptococcus agalactiae [3] it was 2 µg/mL (≈ 3.19 µM); against Staphylococcus aureus [9], 2 µg/mL (≈ 3.19 µM); against Escherichia coli [12], 32 µg/mL (≈ 51 µM). Moreover, the zone of inhibition at 320 µg/mL with Staphylococcus aureus [2] stood at 15.5 mm; in the test with Streptococcus agalactiae [4], 14.3 mm; in the test on Escherichia coli [5] it was 11.2 mm; in [10], 14.4 mm. Also, the zone of inhibition at 160 µg/mL in the test with Escherichia coli [6] was 10.7 mm; with Staphylococcus aureus [7], 12.2 mm; in test [8], 9.52 mm; with Streptococcus agalactiae [11] it was 11.5 mm.
